MEKK2wt PB1 HTS: modulators of MEK5 binding to wildtype MEKK2, primary screen, biochemical, multiplex bead flow cytometry, Alexa488-MEK5. Alexa488-MEK5 binding to MEKK2 WT; actives lie on both sides. binding response (% of control), % at 10 µM. hit rate 1.1% among 290,000; in the data active means binding response below about 67% or above about 130%
MEKK3 PB1 HTS: modulators of MEKK3-MEK5 PB1 binding, primary screen, biochemical, wildtype MEKK3, multiplex bead flow cytometry, Alexa488-MEK5. hit rate 1.4% among 290,000. binding response (% of control), % at 10 µM. Mitogen-activated protein kinase kinase kinase 3 (Homo sapiens), Q99759. bead-based flow cytometry, Alexa488-MEK5 binding to MEKK3; actives lie on both sides; 0 = blocked by unlabeled MEK5, 100 = vehicle. AID 1529, 2009;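 active means binding response more than 3 SD above or below the average of its plate-row segment, actives on both sides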;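 further: Alexa488 bead fluorescence after subtracting the streptavidin-only scavenger bead signal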
ABCB1 inh: ABCB1 efflux pump inhibitors, primary screen, cell-based, multiplex, flow cytometry, ABCG2 counter-screen; ATP-dependent translocase ABCB1 (Homo sapiens), P08183; CCRF-Adr cells, JC-1 efflux; inhibition, % at 6.6 µM; hit rate 0.067% among 190,000; AID 1326, 2008; in the data active means inhibition above about 40%;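 further: 0% = vehicle and 100% = reference inhibitor; higher value means more JC-1 retained so stronger ABCB1 efflux block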
MEKK2mut PB1 HTS: MEK5 binding signal on mutant MEKK2 PB1, primary screen, biochemical, multiplex bead flow cytometry, Alexa488-MEK5; hit rate 0.35% among 290,000; percent response, % at 10 µM; Alexa488-MEK5 binding to MEKK2 mutant; AID 1530, 2009; in the data active means percent response above about 24%, passing the limit was not always enough
ABCG2 block: ABCG2 efflux pump inhibitors, primary screen, multiplex with ABCB1, IgMXP3 cells, flow cytometry; AID 1325, 2008; hit rate 0.1% among 190,000; JC-1 efflux; Broad substrate specificity ATP-binding cassette transporter ABCG2 (Homo sapiens), Q9UNQ0; inhibition, % at 6.6 µM;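 active means inhibition above 80%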;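 further: 0% = DMSO and 100% = nicardipine control wells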
Target sequence (Q9UNQ0 whole entry, looked up): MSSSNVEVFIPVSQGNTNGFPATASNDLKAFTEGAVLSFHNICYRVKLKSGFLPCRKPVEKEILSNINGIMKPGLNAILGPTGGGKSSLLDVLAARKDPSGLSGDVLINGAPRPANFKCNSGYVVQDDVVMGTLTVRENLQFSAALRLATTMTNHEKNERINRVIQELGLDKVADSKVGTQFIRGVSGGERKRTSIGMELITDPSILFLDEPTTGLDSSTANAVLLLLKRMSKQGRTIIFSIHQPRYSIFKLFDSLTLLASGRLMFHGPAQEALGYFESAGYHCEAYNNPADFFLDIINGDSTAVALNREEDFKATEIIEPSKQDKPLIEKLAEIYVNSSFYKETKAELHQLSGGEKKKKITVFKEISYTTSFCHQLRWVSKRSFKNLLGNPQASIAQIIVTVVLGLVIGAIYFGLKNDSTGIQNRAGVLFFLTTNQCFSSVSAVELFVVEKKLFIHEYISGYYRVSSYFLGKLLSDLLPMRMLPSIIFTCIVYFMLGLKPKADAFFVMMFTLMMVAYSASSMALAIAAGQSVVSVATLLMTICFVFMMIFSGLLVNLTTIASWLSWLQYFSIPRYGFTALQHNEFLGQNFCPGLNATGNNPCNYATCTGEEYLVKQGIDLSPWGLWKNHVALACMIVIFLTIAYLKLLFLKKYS
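test system = two drug-resistant human cell lines, ABCG2 and ABCB1 | amount = 3 million cells/mL final, two lines in 1:1 ratio | reagent = JC-1 transporter substrate | doses = one concentration, 6.6 µM final | incubation = 10 min at 25 °C | signal = flow cytometric JC-1 green MFI at 530 nm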
MEKK2wt confirm: modulators of MEK5 binding to wildtype MEKK2, confirmation, biochemical, single concentration, multiplex bead flow cytometry; shares compounds with MEKK3 PB1 HTS; Alexa488-MEK5 binding to MEKK2 WT; actives lie on both sides; binding response (% of control), % at 10 µM; hit rate 2.4% among 5,900; AID 1892, 2009; in the data active means binding response below about 16% or above about 210%; inactive means in between
MEKK2mut-MEK5: mutant MEKK2 PB1-MEK5 binding signal retest – biochemical, single concentration, multiplex bead flow cytometry, confirmation; hit rate 2% among 5,900; percent response, % at 10 µM; shares compounds with MEKK3 PB1 HTS; Alexa488-MEK5 binding to MEKK2 mutant; in the data active means percent response mostly above about 71%, no sharp cut-off; inactive means mostly below about 38%;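 further: higher means compound restores mutant binding toward wildtype level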
MEKK3-MEK5 inh: MEKK3 wild-type PB1 binding to MEK5, inhibitors, confirmation, biochemical, bead multiplex flow cytometry, single concentration, wildtype; shares compounds with MEKK3 PB1 HTS; Alexa488-MEK5 binding to MEKK3; hits give low values; binding response (% of control), % at 10 µM; hit rate 1.8% among 5,900; AID 1894, 2009;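 active means binding response below 72% of control, or above a set upper limit, though filed actives all read lower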;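 further: 100% = DMSO only wells and 0% = binding blocked by excess unlabeled MEK5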
Numbers without * were called inactive; . = no result shown; [ ] = remark or other dose. Compounds with a hit are over-represented: about 2.3% of the library has one in this group of screens.

SMILES	MEKK2wt PB1 HTS	MEKK3 PB1 HTS	ABCB1 inh	MEKK2mut PB1 HTS	ABCG2 block	MEKK2wt confirm	MEKK2mut-MEK5	MEKK3-MEK5 inh
Cc1ccccc1/C=N/Nc1ccnc2cc(Cl)ccc12	122	96	-1	5	34	.	.	.
Clc1ccc(-c2nc3cc(CN4CCCCC4)ccc3o2)cc1	112	103	.	5	.	.	.	.
COc1ccc2[nH]c3c(N4CCc5ccccc5C4)ncnc3c2c1	189*	127	.	47	.	130	15	103
CN1C(=O)/C(=C/c2ccc(OCc3ccc(F)cc3)cc2)NC1=S	96	94	.	-2	.	.	.	.
COc1ccc(C2CC(c3cccs3)=NN2C(=O)CSc2nc3ccccc3o2)cc1 (configuration not stated)	98	95	2	3	13	.	.	.
Cn1ncc(Br)c1C(=O)NC1CCCCC1	98	101	.	2	.	.	.	.
Cc1cc(=O)oc(C)c1C(=O)OCC(=O)c1ccc(Cl)c(Cl)c1	101	105	-2	0	25	.	.	.
CC1CCC2C(=O)N(c3ccc(NC4CCN(Cc5ccccc5)CC4)c([N+](=O)[O-])c3)C(=O)C2C1 (configuration not stated)	106	70*[inhibitor]	2	-8	1	117	16	103
COc1ccc(C2c3ccc4ccccc4c3Oc3ncn(Cc4ccco4)c(=N)c32)cc1OC (configuration not stated)	161*	103	7	34	4	147	33	109
CC(C(=O)NCCN1C(=O)S/C(=C\c2cccs2)C1=O)N1C(=O)c2ccccc2C1=O (configuration not stated)	107	146*	-1	0	-4	92	-8	92
CCc1c(C)nc2c(Br)cccc2c1SCCC#N	102	143*	1	2	3	102	-2	101
O=[N+]([O-])c1ccc(C[n+]2cccc3c4ccccc4ccc32)cc1	8.0*[inhibitor]	99	1	20	7	109	9	99
COc1ccc(C(CCNCc2ccccc2)c2ccc(F)cc2)cc1 (configuration not stated)	103	94	4	5	6	.	.	.
CN(C)CCCN(C(=O)c1ccc2c(c1)CCCC2)c1nc2ccc(Cl)cc2s1	196*	107	4	78*	12	221*	62	107
OCC1CCN(Cc2cn(Cc3ccccc3)nc2-c2cc3ccccc3o2)CC1	121	106	-1	6	1	.	.	.
COc1cc(/C=N/NC(=O)CN(Cc2ccccc2)S(=O)(=O)c2ccc3c(c2)OCCO3)ccc1O	107	136*	0	0	3	101	0	102
CCN(CC)S(=O)(=O)c1ccc(C(=O)/C=C/c2ccc(-c3ccc([N+](=O)[O-])cc3)o2)cc1	37*[inhibitor]	87	.	-12	.	65	-15	85
O=C(/C=C/c1ccc(Cl)cc1)Nc1ccc(CN2CCOCC2)cc1	140*	106	2	31	12	111	3	102
COc1nc(C)nc2c1ccc1ccccc12	104	136*	1	2	5	98	-4	104
Cc1ccnc(SCC(=O)N2CCN(c3ccccc3)CC2)n1	99	88	1	3	4	.	.	.
CCOc1ccc(/C=C2/Sc3ccc(C(=O)NCC4CCCO4)cc3N(C)C2=O)cc1OC (configuration not stated)	104	104	.	0	.	.	.	.
Cc1cc(C)c(/C([O-])=C(/C(=S)Nc2ccc(SC(F)F)cc2)[n+]2ccccc2)cc1C	96	103	3	-4	0	.	.	.
Nc1ccc(N)c(C(=O)O)c1	25*[inhibitor]	47*[inhibitor]	.	-58	.	57	-20	57*
Cc1ccc(N2CC(C(=O)Nc3ccc(S(=O)(=O)NCC4CCCO4)cc3)CC2=O)cc1C (configuration not stated)	98	99	.	-1	.	.	.	.
COC(=O)c1c(NC(=O)c2cccnc2)sc(C(=O)N(C)C)c1C	109	162*	0	1	3	107	3	106
SMILES	MEKK2wt PB1 HTS	MEKK3 PB1 HTS	ABCB1 inh	MEKK2mut PB1 HTS	ABCG2 block	MEKK2wt confirm	MEKK2mut-MEK5	MEKK3-MEK5 inh
CCOC(=O)C(C(=O)Nc1cccc(C)c1)C1CCCCC1 (configuration not stated)	-4.0*[inhibitor]	99	0	-34	1	103	2	109
Cc1cccc(NC(=O)CSc2ccc(-c3ccco3)nn2)c1	102	129*	0	0	1	108	6	107
OCCCCNCc1ccc(OCc2ccc(Cl)cc2)cc1	181*	108	0	37*	0	107	3	101
O=S(=O)(NC1CCCC1)c1ccc(S(=O)(=O)N(Cc2cccs2)CC2CCCO2)cc1 (configuration not stated)	-2.0*[inhibitor]	1.0*[inhibitor]	2	-31	5	102	4	105
CCOC(=O)c1c(NC(=O)Nc2ccc(F)cc2)sc2c1CCN(C)C2	141*	129*	.	31	.	124	4	101
CCn1ccnc1CN(C)Cc1cn(-c2ccc(C)cc2)nc1-c1cccc(C)c1	138*	107	5	-3	4	124	11	103
Cc1onc(-c2ccccc2Cl)c1C(=O)NCCn1c(C)cc2ccccc21	.	71*[inhibitor]	.	-31	.	98	-7	98
CC(=O)Nc1ccnn1C1CCN(C(=O)c2cccc(C)c2C)CC1	102	102	.	3	.	.	.	.
CCOC(=O)c1c(CSc2nc(C)cc(C)c2C#N)n(C)c2cc(Br)c(OC(C)=O)cc12	96	101	0	1	-1	.	.	.
CC(C)N(C(=O)COC(=O)c1cccc(N(C)C)c1)c1ccccc1	100	104	.	2	.	.	.	.
Cc1ccc(-c2csc(N3CCN(c4cc5c(cc4Cl)nc(C)n5CCN4CCCCC4)CC3)n2)cc1	148*	107	.	46*	.	177	47	111
CC1(C)Nc2ccccc2C(=O)N1c1ccccc1	98	100	.	3	.	.	.	.

Screens deposited in PubChem BioAssay by NMMLSC.
